Columns and labels:
[1] = Drug metabolism assessed as OXA10 (unknown origin)-mediated compound hydrolysis by measuring (R)-2-((1S,2R)-1-carboxy-2-hydroxypropyl)-5-((R)-tetrahydrofuran-2-yl)-2,3-dihydrothiazole-4-carboxylic acid formation at 5 mM incubated for 16 hrs by 1H-NMR based analysis; type: ADME; conditions: bacteria, 5000 µM
Summary of the method: (§1)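 OXA-10 at 5 μM with 5 mM faropenem, incubated 16 h in 50 mM sodium phosphate, pH 7.5, 10% (v/v) D2O. Product formation read by 1H NMR (700 MHz) methyl group resonances.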

[2] = tested on: Bacteria
[3] = Drug metabolism assessed as OXA-48 (unknown origin)-mediated compound hydrolysis by measuring (R)-2-((1S,2R)-1-carboxy-2-hydroxypropyl)-5-((R)-tetrahydrofuran-2-yl)-2,3-dihydrothiazole-4-carboxylic acid formation at 5 mM incubated for 55 mins by 1H-NMR based analysis; type: ADME; conditions: bacteria, 5000 µM
Summary of the method: (§2)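 Reaction of OXA-48 (5 μM) with 5 mM faropenem for 55 min in 50 mM sodium phosphate pH 7.5, 10% (v/v) D2O. Products assigned from methyl group resonances in 700 MHz 1H NMR spectra.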

[4] = tested on: Bacteria; remark: listed apart in the source
[5] = tested on: Klebsiella pneumoniae
[6] = Drug metabolism assessed as NDM-1 (unknown origin)-mediated compound hydrolysis by measuring (S)-2-((1S,2R)-1-carboxy-2-hydroxypropyl)-5-((R)-tetrahydrofuran-2-yl)-2,3-dihydrothiazole-4-carboxylic acid formation at 5 mM incubated for 5 mins by 1H-NMR based analysis; type: ADME; conditions: bacteria, 5000 µM
Summary of the method: (§3)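 NDM-1 used at 5 μM with 5 mM faropenem, 5 min incubation, in 50 mM sodium phosphate, pH 7.5, 10% (v/v) D2O. Degradation products monitored by 700 MHz 1H NMR via methyl group signals.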

[7] = tested on: Klebsiella pneumoniae; remark: listed apart in the source
[8] = Drug metabolism assessed as KPC-2 (unknown origin)-mediated compound hydrolysis by measuring (S)-2-((1S,2R)-1-carboxy-2-hydroxypropyl)-5-(4-hydroxybutylidene)-2,5-dihydrothiazole-4-carboxylic acid formation at 5 mM incubated for 72 mins by 1H-NMR based analysis; type: ADME; conditions: bacteria, 1.2 h, 5000 µM
[9] = tested on: Bradyrhizobium japonicum; conditions: USDA110
[10] = Drug metabolism assessed as KPC-2 (unknown origin)-mediated compound hydrolysis by measuring (S)-2-((1S,2R)-1-carboxy-2-hydroxypropyl)-5-((R)-tetrahydrofuran-2-yl)-2,3-dihydrothiazole-4-carboxylic acid formation at 5 mM incubated for 72 mins by 1H-NMR based analysis; type: ADME; conditions: bacteria, 1.2 h, 5000 µM
[11] = tested on: Mycobacterium tuberculosis H37Rv
[12] = tested on: Bacteria; remark: listed apart in the source
[13] = tested on: Mycobacterium tuberculosis H37Rv; remark: listed apart in the source
[14] = Drug metabolism assessed as VIM-1 (unknown origin)-mediated compound hydrolysis by measuring (R)-2-((1S,2R)-1-carboxy-2-hydroxypropyl)-5-((R)-tetrahydrofuran-2-yl)-2,3-dihydrothiazole-4-carboxylic acid formation at 5 mM incubated for 5 mins by 1H-NMR based analysis; type: ADME; conditions: bacteria, 5000 µM
[15] = Drug metabolism assessed as VIM-2 (unknown origin)-mediated compound hydrolysis by measuring (S)-2-((1S,2R)-1-carboxy-2-hydroxypropyl)-5-(4-hydroxybutylidene)-2,5-dihydrothiazole-4-carboxylic acid formation at 5 mM incubated for 5 mins by 1H-NMR based analysis; type: ADME; conditions: bacteria, 5000 µM
[16] = Drug metabolism assessed as OXA-23 (unknown origin)-mediated compound hydrolysis by measuring (S)-2-((1S,2R)-1-carboxy-2-hydroxypropyl)-5-(4-hydroxybutylidene)-2,5-dihydrothiazole-4-carboxylic acid formation at 2 mM incubated for 15 mins by 1H-NMR based analysis; type: ADME; conditions: bacteria, 0.25 h, 2000 µM
[17] = Drug metabolism assessed as VIM-2 (unknown origin)-mediated compound hydrolysis by measuring (R)-2-((1S,2R)-1-carboxy-2-hydroxypropyl)-5-(4-hydroxybutylidene)-2,5-dihydrothiazole-4-carboxylic acid formation at 5 mM incubated for 5 mins by 1H-NMR based analysis; type: ADME; conditions: bacteria, 5000 µM
[18] = Drug metabolism assessed as OXA10 (unknown origin)-mediated compound hydrolysis by measuring (R)-2-((1S,2R)-1-carboxy-2-hydroxypropyl)-5-(4-hydroxybutylidene)-2,5-dihydrothiazole-4-carboxylic acid formation at 5 mM incubated for 16 hrs by 1H-NMR based analysis; type: ADME; conditions: bacteria, 5000 µM; summary of the method: as §1
[19] = Drug metabolism assessed as OXA-48 (unknown origin)-mediated compound hydrolysis by measuring (S)-2-((1S,2R)-1-carboxy-2-hydroxypropyl)-5-((R)-tetrahydrofuran-2-yl)-2,3-dihydrothiazole-4-carboxylic acid formation at 5 mM incubated for 55 mins by 1H-NMR based analysis; type: ADME; conditions: bacteria, 5000 µM; summary of the method: as §2
[20] = Drug metabolism assessed as OXA10 (unknown origin)-mediated compound hydrolysis by measuring (S)-2-((1S,2R)-1-carboxy-2-hydroxypropyl)-5-(4-hydroxybutylidene)-2,5-dihydrothiazole-4-carboxylic acid formation at 5 mM incubated for 16 hrs by 1H-NMR based analysis; type: ADME; conditions: bacteria, 5000 µM; summary of the method: as §1
[21] = Drug metabolism assessed as VIM-1 (unknown origin)-mediated compound hydrolysis by measuring (R)-2-((1S,2R)-1-carboxy-2-hydroxypropyl)-5-(4-hydroxybutylidene)-2,5-dihydrothiazole-4-carboxylic acid formation at 5 mM incubated for 5 mins by 1H-NMR based analysis; type: ADME; conditions: bacteria, 5000 µM
[22] = Drug metabolism assessed as NDM-1 (unknown origin)-mediated compound hydrolysis by measuring (S)-2-((1S,2R)-1-carboxy-2-hydroxypropyl)-5-(4-hydroxybutylidene)-2,5-dihydrothiazole-4-carboxylic acid formation at 5 mM incubated for 5 mins by 1H-NMR based analysis; type: ADME; conditions: bacteria, 5000 µM; summary of the method: as §3
[23] = tested on: Mycobacterium tuberculosis H37Rv; remark: listed apart in the source
[24] = Drug metabolism assessed as OXA-48 (unknown origin)-mediated compound hydrolysis by measuring (S)-2-((1S,2R)-1-carboxy-2-hydroxypropyl)-5-(4-hydroxybutylidene)-2,5-dihydrothiazole-4-carboxylic acid formation at 5 mM incubated for 55 mins by 1H-NMR based analysis; type: ADME; conditions: bacteria, 5000 µM; summary of the method: as §2
[25] = Drug metabolism assessed as VIM-2 (unknown origin)-mediated compound hydrolysis by measuring (2R)-2-((1S,2R)-1-carboxy-2-hydroxypropyl)-5-((R)-tetrahydrofuran-2-yl)-2,5-dihydrothiazole-4-carboxylic acid formation at 5 mM incubated for 5 mins by 1H-NMR based analysis; type: ADME; conditions: bacteria, 5000 µM
[26] = tested on: Bradyrhizobium japonicum; conditions: USDA110; remark: listed apart in the source
[27] = Drug metabolism assessed as VIM-1 (unknown origin)-mediated compound hydrolysis by measuring (2R)-2-((1S,2R)-1-carboxy-2-hydroxypropyl)-5-((R)-tetrahydrofuran-2-yl)-2,5-dihydrothiazole-4-carboxylic acid formation at 5 mM incubated for 5 mins by 1H-NMR based analysis; type: ADME; conditions: bacteria, 5000 µM

C[C@@H](O)[C@H]1C(=O)N2C(C(=O)O)=C([C@H]3CCCO3)S[C@H]12 [FAROPENEM]
Drug metabolism [1]: Metabolite_Detected
kcat/Km [2]: 1.2e+06 M⁻¹ s⁻¹
Drug metabolism [3]: Metabolite_Detected
Km [4]: 5.11 µM
kcat/Km [5]: 150000 M⁻¹ s⁻¹
Drug metabolism [6]: Metabolite_Detected
Km [7]: 99 µM
Drug metabolism [8]: Metabolite_Detected
kcat [9]: 2 s⁻¹
Drug metabolism [10]: Metabolite_Detected
kcat [11]: 0.91 s⁻¹
kcat [12]: 3.71 s⁻¹
Km [13]: 23 µM
Drug metabolism [14]: Metabolite_Detected
Drug metabolism [15]: Metabolite_Detected
Drug metabolism [16]: Metabolite_Detected
Drug metabolism [17]: Metabolite_Detected
Drug metabolism [18]: Metabolite_Detected
Drug metabolism [19]: Metabolite_Detected
Drug metabolism [20]: Metabolite_Detected
Drug metabolism [21]: Metabolite_Detected
Drug metabolism [22]: Metabolite_Detected
kcat/Km [23]: 40000 M⁻¹ s⁻¹
Drug metabolism [24]: Metabolite_Detected
Drug metabolism [25]: Metabolite_Detected
Km [26]: 245 µM
Drug metabolism [27]: Metabolite_Detected

Source: ChEMBL document CHEMBL4732233, “Faropenem reacts with serine and metallo-β-lactamases to give multiple products” (Eur J Med Chem, 2021)
